Compounds with a hit are over-represented: about 0.72% of the library has one in this group of screens.
bIAP inhibitor = intestinal alkaline phosphatase (bovine) inhibition. purified bovine IAP, CDP-star luminescence, 30 min. inhibition, % at 20 µM. 190,000 tested, under 10 active. AID 1019;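 active means over 50% inhibition of intestinal alkaline phosphatase at 20 µM in the single-dose screen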
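System: Purified bovine intestinal alkaline phosphatase (IAP) enzyme | Input: IAP diluted 1/65,000,000 in the well | Also added: CDP-star chemiluminescent phosphatase substrate, 30 µM final | Dosing: 20 µM single dose | Times: Enzyme reaction for 30 min at room temperature | Detection: Luminescence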
hIAP activ = increases human intestinal alkaline phosphatase activity; activation factor at 10 µM; hit rate 0.16% among 330,000; AID 2524; purified human IAP, CDP-Star luminescence, 30 min; active compounds read high; 1 = vehicle-only enzyme, 0 = enzyme-free background; P09923;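 active means activation factor of the enzyme at least 2-fold when tested at 20 µM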
Target sequence (P09923 whole entry, looked up): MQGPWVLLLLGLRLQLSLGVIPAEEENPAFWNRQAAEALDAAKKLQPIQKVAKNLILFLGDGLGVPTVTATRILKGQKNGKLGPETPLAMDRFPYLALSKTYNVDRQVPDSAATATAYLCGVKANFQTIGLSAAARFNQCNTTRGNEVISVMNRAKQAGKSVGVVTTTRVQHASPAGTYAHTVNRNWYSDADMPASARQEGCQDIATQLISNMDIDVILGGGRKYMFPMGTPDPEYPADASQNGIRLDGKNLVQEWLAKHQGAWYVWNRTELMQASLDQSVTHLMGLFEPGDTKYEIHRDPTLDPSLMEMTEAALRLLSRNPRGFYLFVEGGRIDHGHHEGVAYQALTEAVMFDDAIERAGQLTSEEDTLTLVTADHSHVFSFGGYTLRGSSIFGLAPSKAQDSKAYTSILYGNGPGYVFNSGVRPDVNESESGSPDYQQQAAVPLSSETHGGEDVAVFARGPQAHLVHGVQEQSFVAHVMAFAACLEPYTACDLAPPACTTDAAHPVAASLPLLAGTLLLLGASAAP
mIAP activ = mouse IAP activation; muIAP, CDP-Star luminescence, 30 min; active compounds read high; 1 = vehicle-only enzyme signal, 0 = enzyme-free wells; activation factor at 10 µM; hit rate 0.24% among 330,000;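 active means activation factor of at least 2 at 20 µM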
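System: Mouse IAP enzyme | Also added: CDP-Star substrate | Dosing: Compounds dispensed in DMSO | Schedule: 30 min enzyme-substrate-compound incubation at room temperature | Technique: Chemiluminescence readout | Control set: DMSO-only wells and no-enzyme negative control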
hIAP inh = blocks human intestinal alkaline phosphatase | P09923 | purified IAP, CDP-Star luminescence, 30 min | inhibition, % at 10 µM | hit rate 0.12% among 330,000;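 active means inhibition reaching a set limit with compound at 10 µM in the primary screen, cut at about 35% in these data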
bIAP activator = intestinal alkaline phosphatase (bovine) activation; purified bovine IAP, CDP-star luminescence, 30 min; active compounds read high; fold of DMSO-control signal, blank-subtracted; activation factor at 20 µM; AID 1016; hit rate 0.17% among 200,000;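 active means activation factor of 2 or more at 20 µM, a signal rise over negative controls twice the positive control's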
mIAP block = mouse IAP inhibition | purified mouse IAP, CDP-Star luminescence, 30 min | inhibition, % at 10 µM | hit rate 0.2% among 330,000 | AID 2806;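 active means inhibition of at least 40% at 10 µM in the primary screen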
hIAP act confirm = human IAP activation confirmation; shares compounds with hIAP activ; purified IAP, CDP-Star luminescence, 30 min; active compounds read low; activation (%Activity, negative = activation), % at 8.3 µM; hit rate 10% among 880;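 active means at least twofold enzyme activation in any of six single-dose repeats, which the averaged readout prints as negative percent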
A number is an active result; n = inactive; x = not tested or not shown.

SMILES	bIAP inhibitor	hIAP activ	mIAP activ	hIAP inh	bIAP activator	mIAP block	hIAP act confirm
CCN(CC)S(=O)(=O)c1cccc(NC(=O)CC2CCCC2)c1	x	n	n	n	x	n	x
CCOc1ccccc1-c1cc(-c2ccccc2)nc2c1c(=O)n(C)c(=O)n2C	n	n	n	n	n	n	x
O=C(COc1ccc(Cl)cc1)OCC(=O)N1CCCc2ccccc21	n	n	n	35.8	n	43.9	n
O=C(O)c1ccccc1CSc1nc2ccccc2o1	n	n	n	n	n	n	x
CCc1ccc(NC(=O)C(CC)Sc2nc3cc4c(cc3c(=O)n2Cc2ccco2)OCO4)cc1 (centres undefined)	n	n	n	n	2.9	n	x
CC(NC(=O)CSc1ncccn1)c1ccccc1 (centres undefined)	n	n	n	66.7	n	n	n
O=c1n(Cc2ccccc2)nc2n1-c1ccccc1SC2	x	n	n	n	x	n	x
CC(c1ccccc1)C(Cc1nc2ccccc2[nH]1)c1nc2ccccc2[nH]1 (centres undefined)	n	2.2	n	n	4.1	n	n
COc1cccc(/C=N/NC(=O)c2cc(-c3ccccn3)nc3ccccc23)c1O	x	2.13	n	n	x	n	n
O=C(c1ccccc1[N+](=O)[O-])N(CCc1ccccc1)Cc1ccccc1	x	n	n	n	x	n	x
CC(C)(C)c1cn(-c2ccc(F)cc2)c(=S)[nH]1	n	n	n	35	n	n	n
COc1ccccc1C1(O)CCN(CC(=O)Nc2c(C)nn(C)c2C)CC1	n	n	n	n	n	n	x
CCOC(=O)c1ccc(NC(=O)c2nc[nH]c2C(=O)NCCCCCNC(=O)OC(C)(C)C)cc1	x	2.3	n	n	x	n	n
CCCCN1C(=O)/C(=C/C=C2\SCCN2C)SC1=S	n	n	n	44	n	n	n
Cc1ccc(-n2ncc3c(N4CCCC(C)C4)ncnc32)c(C)c1 (centres undefined)	x	n	n	n	x	44	x
CN(CCC1CCCCO1)C(=O)CCc1nnc(CCCCc2ccccc2)o1 (centres undefined)	n	n	n	n	n	n	x
Cc1ccc(NC2=NC(C(=O)Nc3ccc(C)c(C)c3)CC(=O)N2)cc1 (centres undefined)	n	n	n	n	2	n	x
Cc1ccc(CSCc2ccc(C(=O)NCC3CCCO3)o2)cc1 (centres undefined)	n	n	n	n	n	n	x
O=C(Cc1ccc(F)cc1)NCCS(=O)(=O)N1CCN(c2ccccc2)CC1	x	n	n	n	x	n	x
O=C(COC(=O)c1ccc(Cl)nc1)Nc1c(Cl)cccc1C(F)(F)F	x	n	n	n	x	n	x
CCOC(=O)c1cnc(SCC(=O)c2ccccc2)nc1N	n	n	n	35.3	n	n	-436.4
O=C(N/N=C/c1cccs1)c1cc(-c2ccc(Cl)s2)[nH]n1	x	2.02	n	n	x	n	n
O=[N+]([O-])c1ccc(N/N=C2\CC3CC=CC23)c([N+](=O)[O-])c1 (centres undefined)	n	n	n	n	n	n	x
CCN1/C(=C/c2ccc3cc(C)ccc3[n+]2CC)Sc2ccc3sccc3c21	x	n	n	35.2	x	43.4	n
Oc1ccc(-c2cn3ccccc3n2)cc1O	x	n	n	49.3	x	n	n
SMILES	bIAP inhibitor	hIAP activ	mIAP activ	hIAP inh	bIAP activator	mIAP block	hIAP act confirm
COc1cccc(CNC(=O)CSCc2cnn(-c3ccccc3)c2-n2cccc2)c1OC	n	n	n	n	2.3	n	x
CCOC1=C/C(=C/c2c(N)n3nc(S(=O)(=O)CC)sc3nc2=O)C=CC1=O	n	n	n	36.8	n	n	n
O=C(CNC(=O)c1ccccc1)N=Nc1c(O)[nH]c2ccc(Br)cc12	x	n	n	n	x	n	x
COc1ccc(Cl)cc1NC(=O)Cn1nnc(C(=O)NCCc2ccc(OC)c(OC)c2)c1N	x	n	n	n	x	n	x
CCOc1ccc(NC(=O)CCN2CCN(S(=O)(=O)c3ccc(F)cc3)CC2)cc1	x	n	n	n	x	n	x
Cc1c(C(=O)N/N=C/c2c(O)ccc3ccccc23)nnn1-c1nonc1N	x	2	n	n	x	n	-86
CCNc1nc(NC(C)CC)nc(ON=C(C)C)n1 (centres undefined)	n	n	n	n	n	n	x
Cc1cccc(NC(=S)N/N=C/c2ccc(Cl)c([N+](=O)[O-])c2)c1	n	n	n	n	n	n	x
CN1CCS/C1=C/C=C1\SC(=S)N(CC(=O)O)C1=O	x	n	n	n	n	n	x
Cc1c(/C=N/NC(=O)CNc2ccccc2)c2ccccn2c1C(=O)c1ccccc1	n	n	n	n	n	n	x
O=C(CCNS(=O)(=O)c1ccccc1C(F)(F)F)NNC(=O)c1csc(N2CCOCC2)n1	x	2.07	n	n	x	n	n
CC(Sc1ccc(Cl)cc1)C(=O)NNC(=O)c1ccccc1O (centres undefined)	x	2.48	n	n	x	n	n
NC(=O)c1ccc(NC(=O)CSc2nnc(-c3ccc4c(c3)OCO4)o2)cc1	x	n	n	n	x	n	x
O=C(NCCS(=O)(=O)N1CCN(c2cccc(Cl)c2)CC1)c1ccc2c(c1)OCO2	x	n	n	n	x	n	x
COCCN1C(=O)N[C@@H](c2cccc(C(F)(F)F)c2)[C@H](C(C)=O)[C@H]1C	x	n	n	n	x	n	x
CN(C)CCOC(=O)c1ccc2c(c1)S(=O)(=O)c1ccccc1C2=O	x	n	n	n	x	n	x
OC(c1nc2ccccc2[nH]1)C(O)c1nc2ccccc2[nH]1 (centres undefined)	x	2.5	n	n	x	n	n
Cc1ccc(C2CC2C(=O)NNC(=S)Nc2ccc(Cl)cc2)cc1 (centres undefined)	n	2.4	n	n	n	n	n
COc1ccc(S(=O)(=O)N(CC(=O)N2CCOCC2)Cc2ccccc2)cc1	n	3.16	n	n	n	n	n
O=C(Nc1ccc(Cl)c(Cl)c1)O/N=C/c1ccncc1	n	n	2.42	n	n	n	x
O=C(CCN1CCN(Cc2ccccc2)CC1)NNC(=O)Nc1cccc(C(F)(F)F)c1	x	2	n	n	x	n	n
CCN(CC)S(=O)(=O)c1ccc(NC2c3ccccc3C(=O)N2c2ccc(C)cn2)cc1 (centres undefined)	n	n	n	n	n	n	x
COC(=O)c1ccc(Nc2cc(C)nc3ccccc23)cc1	x	n	n	n	x	n	x
Fc1ccc(CNC(=S)NCc2ccccc2)cc1	x	n	n	n	x	n	x
COc1ccc(CCN2C(=O)c3ccncc3C2=O)cc1OC	n	2.39	n	n	n	n	n
SMILES	bIAP inhibitor	hIAP activ	mIAP activ	hIAP inh	bIAP activator	mIAP block	hIAP act confirm
COc1cc(NC(=O)C(=O)NNC(=O)C2CCCCC2)c(OC)cc1Cl	n	n	n	n	n	n	x
Cc1ccc(S(=O)(=O)N2CCN(C(=O)CCn3cncn3)CC2)cc1	x	n	n	36.0	x	n	n
CC(C)c1ccc(NC(=O)c2cccc(Br)c2)cc1	n	2.4	n	n	n	n	n
O=C(COc1ccc(/C=N/NC(=O)c2cccnc2)cc1)Nc1ccccc1	x	n	n	n	x	n	x
O=C(Cn1c(=O)[nH]c2ccccc2c1=O)N1CCN(Cc2ccc3c(c2)OCO3)CC1	x	n	n	n	x	n	x
O=C(O)c1nn(Cc2csc(-c3ccccc3)n2)c(=O)c2ccccc12	x	n	n	n	x	n	x
Cc1ccc(NC(=S)NCCSc2ccc(Cl)cc2)cc1	n	2.3	2.3	n	n	n	n
